These results are taken from ChEMBL document CHEMBL4138227, “Identification of an oxime-containing C-glucosylarene as a potential inhibitor of sodium-dependent glucose co-transporter 2” (Eur J Med Chem, 2018).

Series [1] can be described thus: Volume of distribution at steady state in Sprague-Dawley rat at 1.1 mg/kg, iv. It counts as ADME, organism-based. As to conditions: in vivo, read-out: Vdss.
Series [2] in a line: Clearance in Sprague-Dawley rat at 1.1 mg/kg, iv. It is filed as ADME, organism-based. To be noted: in vivo.
A short description of series [3]: Tmax in Sprague-Dawley rat at 1.1 mg/kg, po. It is filed as ADME, organism-based. To be noted: in vivo.
The nature of series [4]: Oral bioavailability in Sprague-Dawley rat at 1.1 mg/kg. To be noted: in vivo. It counts as ADME, organism-based.
Series [5] in a line: AUC (0 to infinity) in Sprague-Dawley rat at 1.1 mg/kg, iv. It counts as ADME, organism-based. Details: dose 1.1 mg/kg, route intravenous, time infinity. To be noted: in vivo. The method, boiled down:
(§1)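 Rats got a single intravenous or oral dose, with 3 animals per route. Pharmacokinetic parameters were derived, including T1/2, clearance, Vss, Cmax, Tmax, AUC(0-inf) and oral bioavailability (F).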

The nature of series [6]: Elimination half life in Sprague-Dawley rat at 1.1 mg/kg, iv. It is filed as ADME, organism-based. To be noted: in vivo, read-out: beta t1/2 (converted).
Series [7] in a line: Elimination half life in Sprague-Dawley rat at 1.1 mg/kg, po. It is filed as ADME, organism-based. To be noted: in vivo, read-out: beta t1/2 (converted).
Series [8] is described as follows: AUC (0 to infinity) in Sprague-Dawley rat at 1.1 mg/kg, po. It counts as ADME, organism-based. Also on record: dose 1.1 mg/kg, time infinity, route oral. As to conditions: in vivo. In outline:
as §1

A short description of series [9]: Cmax in Sprague-Dawley rat at 1.1 mg/kg, po. It counts as ADME, organism-based. Details: dose 1.1 mg/kg, route oral. As to conditions: in vivo.
Series [10] deals with T1, Sodium/glucose cotransporter 2 (Homo sapiens, UniProt P31639).
T1 sequence (P31639 whole entry): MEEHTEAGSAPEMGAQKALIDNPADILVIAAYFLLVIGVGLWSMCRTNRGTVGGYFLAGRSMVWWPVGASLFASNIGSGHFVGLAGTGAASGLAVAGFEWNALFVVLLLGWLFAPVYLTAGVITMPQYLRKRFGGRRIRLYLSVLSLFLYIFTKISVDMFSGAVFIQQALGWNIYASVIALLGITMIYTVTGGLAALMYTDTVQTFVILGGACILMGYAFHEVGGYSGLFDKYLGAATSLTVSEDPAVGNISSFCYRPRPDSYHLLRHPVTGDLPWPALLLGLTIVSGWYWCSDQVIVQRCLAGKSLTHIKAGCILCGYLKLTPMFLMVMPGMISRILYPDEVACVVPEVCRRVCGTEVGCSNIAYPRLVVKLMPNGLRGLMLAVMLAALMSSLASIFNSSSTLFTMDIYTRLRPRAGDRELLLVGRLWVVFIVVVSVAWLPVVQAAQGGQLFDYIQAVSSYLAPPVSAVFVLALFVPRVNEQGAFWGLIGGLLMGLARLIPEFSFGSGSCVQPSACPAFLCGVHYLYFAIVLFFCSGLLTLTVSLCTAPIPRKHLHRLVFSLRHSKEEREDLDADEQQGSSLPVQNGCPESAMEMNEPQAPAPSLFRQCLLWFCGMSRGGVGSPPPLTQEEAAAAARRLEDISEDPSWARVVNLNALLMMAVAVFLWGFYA
Put plainly: Inhibition of human SGLT2 expressed in CHO cells assessed as reduction in [14C]AMG uptake after 1 hr by microbeta counting method. It counts as cell-based. The method, boiled down: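 CHO cells stably expressing human SGLT2 (or SGLT1); inhibition of sodium-dependent uptake of [14C]α-methyl-D-glucopyranoside measured; EC50 from at least two independent experiments, each in triplicate.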

The subject of series [11] is Rattus norvegicus. Put plainly: In vivo inhibition of SGLT2 in Sprague-Dawley rat assessed as urinary glucose excretion per 200 gram of body weight at 1 mg/kg, po administered as single dose measured after 24 hrs. It is filed as functional. The method, boiled down: (§2)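 Normal SD rats given a single oral dose (0.1, 1, 10 or 50 mg/kg) or vehicle; urine collected over 24 h and glucose excretion expressed as mg per 200 g body weight; mean ± SEM, n = 4/group (vehicle n = 8).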

Series [12] concerns Rattus norvegicus. Put plainly: In vivo inhibition of SGLT2 in Sprague-Dawley rat assessed as urinary glucose excretion per 200 gram of body weight at 0.1 mg/kg, po administered as single dose measured after 24 hrs. It is filed as functional. In outline:
as §2

Series [13] is described as follows: Elimination half life in Sprague-Dawley rat at 1 mg/kg, iv. It is filed as ADME, organism-based. As to conditions: in vivo, read-out: beta t1/2 (converted).
Series [14] is described as follows: AUC (0 to infinity) in Sprague-Dawley rat at 1 mg/kg, iv. To be noted: in vivo. It is filed as ADME, organism-based. Details: dose 1 mg/kg, time infinity, route intravenous. The method, boiled down:
as §1

Series [15] relates to Rattus norvegicus. Put plainly: Antihyperglycemic activity in streptozotocin-induced diabetic Sprague-Dawley rat model assessed as reduction in blood glucose level at 0.1 to 10 mg/kg, po administered as single dose measured after 5 hrs relative to control. It is filed as functional. Details: scale not given: the % may be the effect or the level left. The method, boiled down: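 STZ-diabetic SD rats (blood glucose >450 mg/dL), single oral dose 0.1 or 10 mg/kg or vehicle; tail-vein blood sampled at 0 (predose), 0.5, 1, 2, 3, 4 and 5 h for glucose; reduction expressed versus vehicle control; mean ± SEM, n = 6/group.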

Series [16] in a line: Volume of distribution at steady state in Sprague-Dawley rat at 1 mg/kg, iv. It is filed as ADME, organism-based. To be noted: in vivo, read-out: Vdss.
In series [17] the test system is Rattus norvegicus. In words: In vivo inhibition of SGLT2 in Sprague-Dawley rat assessed as urinary glucose excretion per 200 gram of body weight at 50 mg/kg, po administered as single dose measured after 24 hrs. It is filed as functional. The method, boiled down:
as §2

The next series has as its target hERG (KCNH2) (Homo sapiens, UniProt Q12809). In words: Inhibition of human ERG at 10 uM by radioligand assay relative to control. In outline: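 hERG radioligand binding assay run externally by a contract laboratory; test compound at 10 µM, percent inhibition reported.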
Series [18] is described as follows: Clearance in Sprague-Dawley rat at 1 mg/kg, iv. It is filed as ADME, organism-based. To be noted: in vivo.
Series [19] relates to Rattus norvegicus. Put plainly: In vivo inhibition of SGLT2 in Sprague-Dawley rat assessed as urinary glucose excretion per 200 gram of body weight at 10 mg/kg, po administered as single dose measured after 24 hrs. It is filed as functional. In outline:
as §2

In series [20] the test system is Rattus norvegicus. In words: In vivo inhibition of SGLT2 in Sprague-Dawley rat assessed as increase in urinary glucose excretion per 200 gram of body weight at 0.1 to 50 mg/kg, po administered as single dose measured after 24 hrs relative to control. It counts as functional. In outline:
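Normal Sprague-Dawley rats were given a single oral dose of 0.1, 1, 10 or 50 mg/kg. Urine was collected over 24 h and glucose excretion expressed as mg glucose per 200 g body weight, relative to vehicle controls. Groups were n = 4, with vehicle n = 8. Data are mean ± SEM; p < 0.05 vs vehicle.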

The nature of series [21]: AUC (0 to infinity) in Sprague-Dawley rat at 0.9 mg/kg, iv. It counts as ADME, organism-based. Also on record: dose 0.9 mg/kg, route intravenous, time infinity. To be noted: in vivo. The method, boiled down: as §1
Series [22] in a line: Clearance in Sprague-Dawley rat at 0.9 mg/kg, iv. It counts as ADME, organism-based. As to conditions: in vivo.
Series [23] is described as follows: Volume of distribution at steady state in Sprague-Dawley rat at 0.9 mg/kg, iv. It is filed as ADME, organism-based. As to conditions: in vivo, read-out: Vdss.
Series [24] is described as follows: Elimination half life in Sprague-Dawley rat at 0.9 mg/kg, iv. It is filed as ADME, organism-based. To be noted: in vivo, read-out: beta t1/2 (converted).

Chain of hERG (KCNH2) (Q12809 whole entry): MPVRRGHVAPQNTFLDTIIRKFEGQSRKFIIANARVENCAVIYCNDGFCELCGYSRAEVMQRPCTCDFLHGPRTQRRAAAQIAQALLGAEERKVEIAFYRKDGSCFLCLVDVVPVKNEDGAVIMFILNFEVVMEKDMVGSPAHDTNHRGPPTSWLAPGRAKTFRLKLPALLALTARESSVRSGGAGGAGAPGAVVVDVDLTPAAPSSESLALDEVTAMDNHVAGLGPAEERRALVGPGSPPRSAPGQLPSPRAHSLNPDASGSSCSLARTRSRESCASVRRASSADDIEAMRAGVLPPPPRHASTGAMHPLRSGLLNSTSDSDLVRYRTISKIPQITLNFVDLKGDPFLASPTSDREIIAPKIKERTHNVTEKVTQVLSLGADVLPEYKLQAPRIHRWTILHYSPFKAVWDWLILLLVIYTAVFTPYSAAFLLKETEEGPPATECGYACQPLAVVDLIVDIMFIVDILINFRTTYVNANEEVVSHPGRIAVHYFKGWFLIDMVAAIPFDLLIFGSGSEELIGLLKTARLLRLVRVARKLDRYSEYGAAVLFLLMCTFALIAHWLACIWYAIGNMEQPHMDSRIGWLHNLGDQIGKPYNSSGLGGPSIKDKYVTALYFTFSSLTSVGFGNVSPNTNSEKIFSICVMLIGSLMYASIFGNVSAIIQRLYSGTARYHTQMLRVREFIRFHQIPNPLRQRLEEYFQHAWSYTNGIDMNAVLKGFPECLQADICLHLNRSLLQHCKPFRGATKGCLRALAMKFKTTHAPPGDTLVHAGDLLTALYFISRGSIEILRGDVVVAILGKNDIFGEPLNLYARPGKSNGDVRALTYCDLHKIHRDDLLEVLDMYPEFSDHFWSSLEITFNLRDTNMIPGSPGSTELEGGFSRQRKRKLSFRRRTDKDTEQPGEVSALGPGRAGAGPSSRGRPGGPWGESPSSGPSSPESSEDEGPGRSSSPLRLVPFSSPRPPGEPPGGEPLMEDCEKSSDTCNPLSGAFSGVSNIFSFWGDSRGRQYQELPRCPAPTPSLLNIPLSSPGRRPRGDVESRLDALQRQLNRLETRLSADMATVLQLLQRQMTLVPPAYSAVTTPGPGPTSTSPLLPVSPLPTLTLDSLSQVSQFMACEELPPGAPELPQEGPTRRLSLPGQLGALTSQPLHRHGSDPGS

Consider `CCOc1ccc(Cc2cc([C@@H]3O[C@H](/C=N/NCCO)[C@@H](O)[C@H](O)[C@H]3O)ccc2Cl)cc1`, for which the Vd in [1] came to 0.8 L/kg. In addition, the clearance – broadly, the volume of plasma or blood freed of the substance per unit of time – in series [2] stood at 17.6 mL/min/kg. Further, the Tmax (in general, the time at which the peak concentration occurs) in series [3] amounted to 0.7 h. Moreover, the bioavailability – broadly, the share of a dose that reaches the circulation, judged against a reference dose that is usually intravenous – in series [4] was 7.1%. In addition, the values for the AUC(0-inf) in series [5] and in series [8] were 1030 ng·h/mL and 73 ng·h/mL, respectively. Also, the half-life in series [6] is 0.7 h; in series [7], 1.2 h. Besides, the peak level in series [9] (Cmax) was 34.5 ng/mL. Moreover, in series [10], the EC50 (commonly the midpoint of the concentration-response curve) was 88 nM.

Regarding `CCOc1ccc(Cc2cc([C@@H]3O[C@H](CNNc4ccc([N+](=O)[O-])cc4)[C@@H](O)[C@H](O)[C@H]3O)ccc2Cl)cc1`, the EC50 in series [10] is 211 nM.

With `CCOc1ccc(Cc2cc([C@@H]3O[C@H](/C=N/Nc4ccccc4[N+](=O)[O-])[C@@H](O)[C@H](O)[C@H]3O)ccc2Cl)cc1`, the EC50 in series [10] was determined as 457 nM.

Consider `CCOc1ccc(Cc2cc([C@@H]3O[C@H](/C=N/Nc4ccc([N+](=O)[O-])cc4)[C@@H](O)[C@H](O)[C@H]3O)ccc2Cl)cc1`, for which the EC50 in [10] amounted to 370 nM.

Turning to `CCOc1ccc(Cc2cc([C@@H]3O[C@H](/C=N/O)[C@@H](O)[C@H](O)[C@H]3O)ccc2Cl)cc1`, the Activity is on record as 2215 mg with Rattus norvegicus [11]; 275 mg in the series with Rattus norvegicus [12]; 44% with Rattus norvegicus [15]; 2732 mg with Rattus norvegicus [17]; 1935 mg with Rattus norvegicus [19]. In addition, the half-life was 4.7 h in series [13] and 9 h in series [7]. Further, the AUC(0-inf) – broadly, total exposure, with the tail of the curve extrapolated – in [14] was found to be 3270 ng·h/mL; in series [8], 2270 ng·h/mL. Moreover, the Vd in series [16] came to 1.8 L/kg. Also, testing at 10 µM on hERG (KCNH2) gave an inhibition of 2%. Moreover, in [3], the time to peak (Tmax) was determined as 1 h. The compound also yielded a clearance in series [18] of 5 mL/min/kg. The compound further returned a bioavailability in series [4] of 64%. Besides, in series [9], the Cmax – broadly, the peak of the concentration-time curve – is 239 ng/mL. Further, in series [10], the 50% effective concentration (EC50) amounted to 46 nM. Also, the “fold change (FC)” value with Rattus norvegicus [20] is listed as 476 - 4730.

With `CCOc1ccc(Cc2cc([C@@H]3O[C@H](/C=N/NC4=NCCN4)[C@@H](O)[C@H](O)[C@H]3O)ccc2Cl)cc1`, the EC50 in [10] was 429 nM.

Consider `CCOc1ccc(Cc2cc([C@@H]3O[C@H](/C=N/OCCOC)[C@@H](O)[C@H](O)[C@H]3O)ccc2Cl)cc1`, for which the concentration giving a half-maximal response (EC50) in series [10] stood at 678 nM.

As for `CCOc1ccc(Cc2cc([C@@H]3O[C@H](/C=N/Nc4nc5ccccc5s4)[C@@H](O)[C@H](O)[C@H]3O)ccc2Cl)cc1`, the half-maximal effective concentration (EC50) in series [10] came to 204 nM.

For `CCOc1ccc(Cc2cc([C@@H]3O[C@H](/C=N/NC(=O)c4ccc(Cl)cc4)[C@@H](O)[C@H](O)[C@H]3O)ccc2Cl)cc1`, the EC50 in series [10] stood at 65 nM.

On to `CCOc1ccc(Cc2cc([C@@H]3O[C@H](/C=N/OCCO)[C@@H](O)[C@H](O)[C@H]3O)ccc2Cl)cc1`, for which, in [10], the EC50 is 194 nM.

Consider `CCOc1ccc(Cc2cc([C@@H]3O[C@H](/C=N/NC(=O)c4ccccc4)[C@@H](O)[C@H](O)[C@H]3O)ccc2Cl)cc1`, for which, in series [21], the area under the curve AUC(0-inf) came out at 206 ng·h/mL. The clearance in series [22] stood at 75.7 mL/min/kg. Besides, the Vd in series [23] was 1.4 L/kg. Moreover, the half-life in series [24] is 0.36 h. For the same compound, the 50% effective concentration (EC50) in series [10] was found to be 130 nM.

Turning to `CCOc1ccc(Cc2cc([C@@H]3O[C@H](/C=N/NCc4ccccc4)[C@@H](O)[C@H](O)[C@H]3O)ccc2Cl)cc1`, the EC50 in series [10] turned out to be 38 nM.

As to `CCOc1ccc(Cc2cc([C@@H]3O[C@H](CNO)[C@@H](O)[C@H](O)[C@H]3O)ccc2Cl)cc1`, in series [10], the EC50 stood at 95 nM.
